Compound activity: PubChem, several laboratories
MC4R barr agon: activates human MC4R beta-arrestin recruitment; P32245; U2OS MC4R beta-arrestin complementation, luminescence; percent of melanotan II response, DMSO zero; activation, % at 8.9 µM; hit rate 0.98% among 360,000;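 active = activation above a per-plate cutoff, the mean activation of sample wells on that plate plus 3 SD, cut at about 8% in these data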
MC4R antagonist: antagonists of human melanocortin 4 receptor (MC4R). AID 540295. hit rate 0.48% among 360,000. inhibition, % at 6.5 µM. P32245. MC4R-expressing cells, MTII-stimulated cAMP, LANCE TR-FRET;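 active = inhibition above its plate's cutoff, the mean of tested wells on that plate plus 3 SD, cut at about 29% in these data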;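 also: 0% = Melanotan II alone and 100% = Melanotan II plus saturating MCL0020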
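Assay system: U2OS-MC4R stable cell line; Also added: Melanotan II; Technique: Eu-cAMP/anti-cAMP TR-FRET, emission 671 nm; Times: 30-min compound, 1-h challenge, 1-h detection, room temperature.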
ABHD5-PLIN5 inh: inhibitors of human ABHD5-perilipin-5 interaction; Q00G26+Q8WTS1; Split G. princeps luciferase complementation, luminescence, 4 h; inhibition, % at 4 µM; hit rate 0.78% among 360,000; AID 602281;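 active = inhibition above the mean inhibition across every tested compound plus 3 SD, cut at about 22% in these data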;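 also: 0% = DMSO only wells and the 100% control is not disclosed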
B2AR ag: human beta-2 adrenergic receptor agonism by FAP | P07550 | Am2.2-beta2AR cells, FAP receptor internalization, flow cytometry | response, % (no concentration beside the values) | hit rate 0.43% among 340,000;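 active = response above a set limit, near 3 SD of response in nonfluorescent compounds, cut at about 42% in these data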
Target sequence (P07550 whole entry, looked up): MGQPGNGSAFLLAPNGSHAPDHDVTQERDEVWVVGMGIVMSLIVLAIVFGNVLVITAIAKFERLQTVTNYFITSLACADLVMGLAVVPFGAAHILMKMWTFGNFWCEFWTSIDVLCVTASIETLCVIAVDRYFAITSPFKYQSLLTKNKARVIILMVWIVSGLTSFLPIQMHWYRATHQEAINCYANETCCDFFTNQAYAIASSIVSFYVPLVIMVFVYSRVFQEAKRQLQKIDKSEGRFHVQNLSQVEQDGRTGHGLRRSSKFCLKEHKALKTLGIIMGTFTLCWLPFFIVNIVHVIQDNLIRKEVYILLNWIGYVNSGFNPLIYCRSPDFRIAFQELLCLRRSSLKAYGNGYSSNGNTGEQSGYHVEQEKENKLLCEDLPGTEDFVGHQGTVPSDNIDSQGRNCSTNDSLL
PfG6PD inh: PfG6PD (Plasmodium falciparum) enzyme inhibition; PfGluPho enzyme, NADPH resazurin-diaphorase fluorescence; inhibition, % at 20 µM; hit rate 0.78% among 350,000;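 active = inhibition reaching at least a set limit at 20 µM in the primary screen, cut at about 59% in these data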;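 also: 0% = DMSO wells with substrate and 100% = DMSO wells lacking glucose-6-phosphate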
* = called active by the depositor; x = not tested or not shown. Hits are enriched below; roughly 3% of the tested compounds scored in any of these assays.

SMILES	MC4R barr agon	MC4R antagonist	ABHD5-PLIN5 inh	B2AR ag	PfG6PD inh
O=C(Nc1ccc(/C=C/c2nc3ccccc3o2)cc1)c1c(F)cccc1F	8.9*	10.0	-1.0	5.8	10.5
Cc1ccc(C(=O)O)cc1NS(=O)(=O)c1ccc2ccccc2c1	0.5	5.7	1.5	19.7	8.0
CC1CCCC(NC(=O)CCCCCn2c(=S)[nH]c3ccsc3c2=O)C1C (centres undefined)	-0.9	1.6	-0.9	x	14.4
CCOC(=O)c1ccc(N2C(=O)C=CC2=O)cc1	-4.0	21.6	1.6	12.4	65.7*
C(=N\n1c2ccccc2c2ccccc21)/c1ccccc1	-0.2	3.9	-6.9	13.1	8.4
CCOc1ccc(-c2c(=O)n(OCC)c3ccccc3[n+]2[O-])cc1	2.4	10.1	-13.9	1.2	-10.3
COc1ccc(C2=CC3=C(Br)C(=O)C(C)(O)C(=O)C3=CO2)cc1 (centres undefined)	1.4	34.8*	10.2	-4.3	22.0
COC(=O)C1OC(OC2CC[C@]3(C)C(CC[C@@]4(C)[C@@H]3CC=C3[C@@H]5CC(C)(C)CC[C@]5(C(=O)OC5OC(CO)C(O)C(O)C5O)CC[C@]34C)C2(C)C)C(O)C(O)C1O[C@H]1OCC(O)C(O)C1O (some centres undefined)	-2.0	5.7	33.2*	-12.6	-7.5
CS(=O)(=O)c1cccc(C(=O)Nc2cccc(S(=O)(=O)N3CCCC3)c2)c1	-1.4	6.2	-1.4	1.6	14.2
O=C1CN(C(=O)COC(=O)/C=C/c2ccc(S(=O)(=O)N3CCOCC3)cc2)c2ccccc2N1	-0.7	7.9	-3.7	-1.4	19.8
CC(C)c1ccc2[nH]c(O)c(N=NC(=O)c3ccc(CSc4nncn4C)cc3)c2c1	-0.8	-4.8	5.0	45.0*	-7.3
O=C(CCC(=O)OCc1ccc(C(=O)Oc2ccc(Cl)cc2)cc1)Nc1ccccc1	9.6*	0.7	-0.1	10.5	-21.9
CCNC(=O)c1cc2c(=O)n3cccc(C)c3nc2n(Cc2ccc(C)cc2)c1=N	0.3	4.0	10.8	50.8*	49.4
CC(=O)c1cccc(NC2c3ccccc3C(=O)N2Cc2ccco2)c1 (centres undefined)	0.7	1.8	6.8	-6.4	-17.3
Cc1cc2c(cc1C)CSC(c1ccc(O)cc1)SC2	8.6*	-4.7	9.3	-3.8	6.1
CSc1ncc(CN2CCCC(C(=O)Nc3ccc(-c4ccco4)cc3)C2)cn1 (centres undefined)	-2.9	-0.5	35.0*	13.6	12.2
CC(=O)Oc1ccc2c(=O)oc(-c3ccccc3)nc2c1	0.3	14.7	0.8	12.0	-20.6
CCOc1cc(/C=C2/C(=N)N3C=CSC3=NC2=O)ccc1OCCCOc1ccccc1C	9.4*	3.3	-6.9	3.5	-11.4
NS(=O)(=O)c1cccc(NC(=O)COC(=O)CCN2C(=O)c3ccccc3C2=O)c1	-4.2	-2.3	-4.5	-9.9	1.6
COc1cc(C(c2c(O)nc(SC)[nH]c2=O)c2c(O)nc(SC)[nH]c2=O)cc(OC)c1OC	-3.0	1.2	21.5	-7.4	7.9
Cc1cc(C)cc(OC(=O)COc2ccccc2C)c1	0.4	3.9	-7.3	-4.8	3.4
CN(C)CC(CCC(CN(C)C)C(=O)c1ccccc1)C(=O)c1ccccc1 (centres undefined)	-1.2	-20.8	41.4*	40.8	20.0
Cc1cccc(NC(=O)CSc2nc(N)cc(N)n2)c1	-4.0	7.5	4.0	-0.7	10.7
CCCCCCCCNS(=O)(=O)CCNCc1ccccc1	1.7	5.6	-7.2	-6.0	-1.7
COc1ccc(/C=C/C(=O)NCc2cn(C)nc2C)cc1COc1ccc(Br)cc1	9.1*	8.1	18.1	16.6	10.3
SMILES	MC4R barr agon	MC4R antagonist	ABHD5-PLIN5 inh	B2AR ag	PfG6PD inh
COc1cc(/C=N\NC(=O)c2ccc(C)nc2)ccc1OC(=O)c1cccc(F)c1	9.1*	5.8	2.7	-2.3	25.2
COc1ccc(C(C)NC(=S)NCc2ccc(F)cc2)cc1 (centres undefined)	1.0	1.9	-1.7	2.0	-2.5
Cc1ccc(C)c(S(=O)(=O)N2CCN(C(=O)/C=C/c3ccco3)CC2)c1	0.0	16.0	43.5*	-3.7	28.3
C=CCN(C(=O)CNC(=O)c1ccco1)C(C(=O)NC1CCCC1)c1ccc(OC)cc1 (centres undefined)	-1.1	16.5	-3.9	-5.9	-11.4
CN(C(=O)COC(=O)c1ccc(C(C)(C)C)cc1)C1CCS(=O)(=O)C1 (centres undefined)	-1.1	1.4	8.6	-3.0	13.1
CCOC(=O)/C(=C\c1ccc(OC(F)F)cc1)C1=Nn2c(nnc2-c2ccc(Cl)cc2)SC1	4.3	12.7	20.2	80.4*	25.4
COc1ccc(S(=O)(=O)Nc2cc3c4c(c2)CCN4C(=O)CC3)cc1OC	-1.9	1.4	-4.2	2.1	6.6
Cc1cc(NC(=O)C(C)SCC(=O)N(C)CC(=O)Nc2ccccc2C(F)(F)F)no1 (centres undefined)	-0.5	0.0	3.5	-7.5	3.7
Cc1ccc(/C=C/C(=O)O)cc1S(=O)(=O)NCc1ccco1	-0.1	4.0	2.5	1.2	2.8
c1ccc(CCNc2ccnc3cc4ccccc4cc23)cc1	16.9*	-11.0	18.2	80.7*	12.6
CC(C)[C@H](NS(=O)(=O)c1ccccc1)C(=O)OCC(=O)Nc1ccccc1Sc1ccccc1	2.0	10.2	-1.6	7.7	1.6
CC(=O)Nc1ccc(S(=O)(=O)N2CCC(NC(=O)C(Cc3cccn3C)NC(C)=O)CC2)cc1 (centres undefined)	0.1	7.2	22.7*	11.2	1.3
Cc1ccc(S(=O)(=O)Nc2ccc3ccccc3c2)cc1	9.4*	1.5	3.5	9.9	6.1
CCOC(=O)CSc1c(-c2cccs2)[nH]c2ccccc12	8.6*	1.8	-14.1	6.8	32.5
CCOc1ccc2[nH]c(C(=O)N/N=C/c3ccc(OC)cc3)cc2c1	-0.3	-24.1	-6.1	51.8*	3.5
CC12CC3OC3CC1CCC1C2CCC2(C)C1CCC21OCCO1 (centres undefined)	1.5	-6.1	0.4	75.9*	-10.8
Cc1cccc(OCC(=O)Nc2nc3ccc([N+](=O)[O-])cc3s2)c1C	9.1*	17.5	3.4	1.1	-8.1
Cc1ccccc1OCC(=O)Nc1cccc(Cl)c1C	8.6*	3.8	-2.2	5.5	-8.2
CNC(=O)/C(C#N)=C/c1c(N(Cc2ccccc2)Cc2ccccc2)nc2c(C)cccn2c1=O	0.6	-1.3	7.2	60.5*	5.3
N#C/C(=C\c1cccs1)C(=O)c1ccccc1Cl	x	x	x	54.4*	49.8
Cc1cc(N)ccc1N1CCCC1	-1.3	6.9	-2.1	19.5	88.2*
COc1cc(NC(=O)c2cccc(C)c2)ccc1NC(=O)c1cc2ccccc2o1	11.3*	8.0	-1.4	-6.3	7.2
Cc1cc(C)cc(N(C(=O)CNC(=O)c2ccco2)C(C(=O)NC2CCCCC2)c2ccncc2)c1 (centres undefined)	0.0	-3.1	3.7	-6.1	4.4
